Each molecule was assayed on Staphylococcus epidermidis (assay: Antimicrobial activity against extended spectrum beta-lactamases-producing methicillin-sensitive Staphylococcus epidermidis 10-11 after 18-24 hrs by two-fold serial dilution method).
Type: functional
Summary of the method: (§1)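 Agar-medium twofold serial dilution against Gram-positive and Gram-negative strains; MIC taken as the lowest compound concentration giving complete inhibition of bacterial growth after incubation at 35 °C for 18-24 h.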

Compound | MIC
COc1cc(CO/N=C2\CN(c3nc4c(cc3F)c(=O)c(C(=O)O)cn4C3CC3)CC2CN)ccc1OC(F)F.CS(=O)(=O)O (racemic) | 0.25 µg/mL

Each molecule was assayed on Pseudomonas aeruginosa (assay: Antimicrobial activity against Pseudomonas aeruginosa 10-12 after 18-24 hrs by two-fold serial dilution method).
Type: functional
Summary of the method: as §1

Compound | MIC
COc1cc(CO/N=C2\CN(c3nc4c(cc3F)c(=O)c(C(=O)O)cn4C3CC3)CC2CN)ccc1OC(F)F.CS(=O)(=O)O (racemic) | 8 µg/mL

These molecules were tested on Enterococcus faecalis (assay: Antimicrobial activity against Enterococcus faecalis 10-5 after 18-24 hrs by two-fold serial dilution method).
Type: functional
Summary of the method: as §1

Compound | MIC
COc1cc(CO/N=C2\CN(c3nc4c(cc3F)c(=O)c(C(=O)O)cn4C3CC3)CC2CN)ccc1OC(F)F.CS(=O)(=O)O (racemic) | 2 µg/mL

The molecules below were run on Enterococcus faecalis (assay: Antimicrobial activity against Enterococcus faecalis 10-6 after 18-24 hrs by two-fold serial dilution method).
Type: functional
Summary of the method: as §1

Compound | MIC
COc1cc(CO/N=C2\CN(c3nc4c(cc3F)c(=O)c(C(=O)O)cn4C3CC3)CC2CN)ccc1OC(F)F.CS(=O)(=O)O (racemic) | 8 µg/mL

The molecules below were run on Staphylococcus aureus (assay: Antimicrobial activity against extended spectrum beta-lactamases-producing methicillin-resistant Staphylococcus aureus 10-15 after 18-24 hrs by two-fold serial dilution method).
Type: functional
Summary of the method: (§2)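 Agar twofold serial dilution MIC against clinical isolates. MIC was taken as the lowest concentration giving complete inhibition of bacterial growth after incubation at 35 °C for 18-24 h.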

Compound | MIC
COc1cc(CO/N=C2\CN(c3nc4c(cc3F)c(=O)c(C(=O)O)cn4C3CC3)CC2CN)ccc1OC(F)F.CS(=O)(=O)O (racemic) | 0.5 µg/mL

Each molecule was assayed on Pseudomonas aeruginosa (assay: Antimicrobial activity against extended spectrum beta-lactamases-producing Pseudomonas aeruginosa 10-9 after 18-24 hrs by two-fold serial dilution method).
Type: functional
Summary of the method: as §1

Compound | MIC
COc1cc(CO/N=C2\CN(c3nc4c(cc3F)c(=O)c(C(=O)O)cn4C3CC3)CC2CN)ccc1OC(F)F.CS(=O)(=O)O (racemic) | 8 µg/mL

The molecules below were run on Staphylococcus epidermidis (assay: Antimicrobial activity against extended spectrum beta-lactamases-producing methicillin-resistant Staphylococcus epidermidis 10-13 after 18-24 hrs by two-fold serial dilution method).
Type: functional
Summary of the method: as §2

Compound | MIC
COc1cc(CO/N=C2\CN(c3nc4c(cc3F)c(=O)c(C(=O)O)cn4C3CC3)CC2CN)ccc1OC(F)F.CS(=O)(=O)O (racemic) | 4 µg/mL

Each molecule was assayed on Pseudomonas aeruginosa (assay: Antimicrobial activity against extended spectrum beta-lactamases-producing Pseudomonas aeruginosa 10-18 after 18-24 hrs by two-fold serial dilution method).
Type: functional
Summary of the method: as §1

Compound | MIC
COc1cc(CO/N=C2\CN(c3nc4c(cc3F)c(=O)c(C(=O)O)cn4C3CC3)CC2CN)ccc1OC(F)F.CS(=O)(=O)O (racemic) | 16 µg/mL

The molecules below were run on Klebsiella pneumoniae (assay: Antimicrobial activity against extended spectrum beta-lactamases-producing Klebsiella pneumoniae 10-1 after 18-24 hrs by two-fold serial dilution method).
Type: functional
Summary of the method: as §1

Compound | MIC
COc1cc(CO/N=C2\CN(c3nc4c(cc3F)c(=O)c(C(=O)O)cn4C3CC3)CC2CN)ccc1OC(F)F.CS(=O)(=O)O (racemic) | > 128 µg/mL

The molecules below were run on Pseudomonas aeruginosa (assay: Antimicrobial activity against extended spectrum beta-lactamases-producing Pseudomonas aeruginosa 10-5 after 18-24 hrs by two-fold serial dilution method).
Type: functional
Summary of the method: as §1

Compound | MIC
COc1cc(CO/N=C2\CN(c3nc4c(cc3F)c(=O)c(C(=O)O)cn4C3CC3)CC2CN)ccc1OC(F)F.CS(=O)(=O)O (racemic) | 8 µg/mL

The molecules below were run on Escherichia coli (assay: Antimicrobial activity against extended spectrum beta-lactamases-producing Escherichia coli 10-2 after 18-24 hrs by two-fold serial dilution method).
Type: functional
Summary of the method: as §1

Compound | MIC
COc1cc(CO/N=C2\CN(c3nc4c(cc3F)c(=O)c(C(=O)O)cn4C3CC3)CC2CN)ccc1OC(F)F.CS(=O)(=O)O (racemic) | > 128 µg/mL

These molecules were tested on Escherichia coli (assay: Antimicrobial activity against extended spectrum beta-lactamases-producing Escherichia coli 10-3 after 18-24 hrs by two-fold serial dilution method).
Type: functional
Summary of the method: as §1

Compound | MIC
COc1cc(CO/N=C2\CN(c3nc4c(cc3F)c(=O)c(C(=O)O)cn4C3CC3)CC2CN)ccc1OC(F)F.CS(=O)(=O)O (racemic) | > 128 µg/mL

These molecules were tested on Klebsiella pneumoniae (assay: Antimicrobial activity against Klebsiella pneumoniae 10-4 after 18-24 hrs by two-fold serial dilution method).
Type: functional
Summary of the method: as §1

Compound | MIC
COc1cc(CO/N=C2\CN(c3nc4c(cc3F)c(=O)c(C(=O)O)cn4C3CC3)CC2CN)ccc1OC(F)F.CS(=O)(=O)O (racemic) | > 128 µg/mL

What follows are molecules tested on Escherichia coli (assay: Antimicrobial activity against extended spectrum beta-lactamases-producing Escherichia coli 10-4 after 18-24 hrs by two-fold serial dilution method).
Type: functional
Summary of the method: as §1

Compound | MIC
COc1cc(CO/N=C2\CN(c3nc4c(cc3F)c(=O)c(C(=O)O)cn4C3CC3)CC2CN)ccc1OC(F)F.CS(=O)(=O)O (racemic) | 8 µg/mL

What follows are molecules tested on Staphylococcus aureus (assay: Antimicrobial activity against extended spectrum beta-lactamases-producing methicillin-sensitive Staphylococcus aureus 10-13 after 18-24 hrs by two-fold serial dilution method).
Type: functional
Summary of the method: as §1

Compound | MIC
COc1cc(CO/N=C2\CN(c3nc4c(cc3F)c(=O)c(C(=O)O)cn4C3CC3)CC2CN)ccc1OC(F)F.CS(=O)(=O)O (racemic) | 0.06 µg/mL

These molecules were tested on Enterococcus faecium (assay: Antimicrobial activity against Enterococcus faecium 10-9 after 18-24 hrs by two-fold serial dilution method).
Type: functional
Summary of the method: as §1

Compound | MIC
COc1cc(CO/N=C2\CN(c3nc4c(cc3F)c(=O)c(C(=O)O)cn4C3CC3)CC2CN)ccc1OC(F)F.CS(=O)(=O)O (racemic) | 16 µg/mL

The molecules below were run on Staphylococcus aureus (assay: Antimicrobial activity against extended spectrum beta-lactamases-producing methicillin-sensitive Staphylococcus aureus 10-14 after 18-24 hrs by two-fold serial dilution method).
Type: functional
Summary of the method: as §1

Compound | MIC
COc1cc(CO/N=C2\CN(c3nc4c(cc3F)c(=O)c(C(=O)O)cn4C3CC3)CC2CN)ccc1OC(F)F.CS(=O)(=O)O (racemic) | 0.03 µg/mL

Each molecule was assayed on Staphylococcus aureus (assay: Antimicrobial activity against Staphylococcus aureus ATCC […] after 18-24 hrs by two-fold serial dilution method).
Type: functional
Summary of the method: as §1

Compound | MIC
COc1cc(CO/N=C2\CN(c3nc4c(cc3F)c(=O)c(C(=O)O)cn4C3CC3)CC2CN)ccc1OC(F)F.CS(=O)(=O)O (racemic) | 0.008 µg/mL
